Rows were chosen to be rich in hits. Some 3.4% of all compounds tested hit in one or more screens of this group.
Runt-SMMHC FRET: inhibitors of RUNX1 Runt–CBFb-SMMHC binding, primary screen, biochemical, FRET, Cerulean-Runt, Venus-CBFb-SMMHC, uHTS; inhibition, % at 20 µM; Cerulean-Runt/Venus-CBFb-SMMHC FRET ratio 530/480, 1 h; actives 0.74% (n = 220,000); Runt-related transcription factor 1 (Homo sapiens) + Core-binding factor subunit beta …; AID 1434, 2008;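 active means mean inhibition across duplicate retests at 20 µM reaching about 50%, limit read from the data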;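 further: 0% = DMSO wells and 100% = wells with excess untagged CBFb-SMMHC; inhibitors lower the FRET ratio by blocking Runt binding to CBFb-SMMHC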
Runt-CBFb FRET: inhibitors of RUNX1 Runt–CBFb binding, primary screen, biochemical, FRET, Cerulean-Runt, Venus-CBFb, uHTS. actives 0.46% (n = 220,000). inhibition, % at 20 µM. Cerulean-Runt/Venus-CBFb FRET ratio 530/480, 1 h. AID 1496, 2009;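 active means inhibition over about 50% at 20 µM in the single-dose screen, limit read from the data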;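 further: 0% = DMSO wells and 100% = excess unlabeled CBFb competitor control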
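Measured by: fluorescence energy transfer, 422 nm excitation, 530/480 nm emission; test system: Cerulean-tagged RUNX1 Runt domain (FRET donor) fusion protein; buffer or medium: Tris pH 7.5 buffer with BSA; compound: one dose, 20 µM compound, 1% DMSO; times: two 1 h room-temperature incubations shielded from light; benchmarks: unlabeled CBFb 5 µM, positive control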
PHOSPHO1 block: PubChem AID 1565; Phosphoethanolamine/phosphocholine phosphatase (Homo sapiens), Q8TCT1; actives 1.1% (n = 290,000); recombinant PHOSPHO1, absorbance phosphatase assay; inhibition, % at 13.3 µM; in the data active means inhibition above about 60%
Target sequence (Q8TCT1 whole entry, looked up): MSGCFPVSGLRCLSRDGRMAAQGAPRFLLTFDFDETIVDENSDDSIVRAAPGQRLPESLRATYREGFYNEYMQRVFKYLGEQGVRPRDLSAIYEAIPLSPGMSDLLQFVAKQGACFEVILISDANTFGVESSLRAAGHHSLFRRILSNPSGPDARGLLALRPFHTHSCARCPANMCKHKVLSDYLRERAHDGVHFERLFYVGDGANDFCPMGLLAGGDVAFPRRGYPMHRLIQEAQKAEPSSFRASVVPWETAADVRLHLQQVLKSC
RanGTP-Imp inh: inhibitors of RanGTP-importin-beta interaction, primary screen, biochemical, FRET, CFP-Ran, YFP-importin-beta, homogeneous. Ran GTPase (GTP-bound) - importin-beta complex. cell-free CFP-Ran/YFP-importin-beta FRET ratio. inhibition, % (no concentration beside the values). actives 1.1% (n = 300,000);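 active means more than half of the replicate wells show a fall in the fluorescence ratio signal beyond about 16%, limit read from the data, passing the limit was not always enough; inconclusive means exactly half of the replicate wells pass the set limit; inactive means fewer than half of replicates pass the limit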;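 further: 0% = DMSO wells and 100% = Ran loaded with GDP instead of GTP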
Efa HMGR inh: inhibitors of E. faecalis class II HMGR, primary screen, biochemical, Enterococcus faecalis; HMG-CoA reductase (Enterococcus faecalis, mvaE); AID 1066, 2008; inhibition, % at 10 µM; actives 0.41% (n = 190,000); purified E. faecalis HMGR, NADPH absorbance 340 nm kinetic;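 active means inhibition above a set limit, the median over all tested compounds plus 3 SD, cut at about 9.5% in these data; inconclusive means no clear call, values can overlap the other calls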;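 further: enzyme runs in reverse so mevalonate oxidation gives rising NADPH absorbance; 0% = complete reaction with DMSO and 100% = background rate lacking mevalonate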
Wee1 degr inh: Wee1 degradation inhibitors, primary screen, cell-based, HeLa, Wee1K328M-luciferase, luminescence; actives 1.2% (n = 220,000); AID 1321, 2008; reporter increase, % at 5 µM; HeLa Luc-Wee1K328M stability; 100% = proteasome inhibitor MG132 effect;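 active means activation above the mean of all tested compounds plus 3 SD, set per screening run, cut at about 8.8% in these data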;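 further: cells exposed to compound for 20 h before luminescence read; 0% = DMSO alone and 100% = MG132 at 30 µM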
* hit, by the source's call; ? = inconclusive; nt = not tested or not shown.

SMILES	Runt-SMMHC FRET	Runt-CBFb FRET	PHOSPHO1 block	RanGTP-Imp inh	Efa HMGR inh	Wee1 degr inh
Cc1cccn2c(CNCCCn3ncc4ccccc43)c(C(=O)N3CCCCC3)nc12	5.4	0.0	2.3	-0.2	-8.0	10.4*
O=S(=O)(c1ccccc1)N1CCCC1c1cccs1 (stereo unspecified)	-0.8	-0.8	42.1	-3.0	nt	10.2*
O=C(Cn1ncc(Cl)c(Cl)c1=O)NCC1CCCCC1	-4.0	-2.2	-20.7	nt	-1.0	-0.3
Cc1oc(/N=C/c2ccccc2O)c(C#N)c1C	1.2	0.5	3.3	2.4	-1.1	1.5
CCOC(=O)NCc1ccc2c(c1)cc(C)n2C	-19.5	-11.7	-97.9	84.8*	-1.5	-2.4
CCS(=O)(=O)c1ncc(Cl)c(C(=O)Nc2ccc(S(=O)(=O)N3CCC(C)CC3)cc2)n1	nt	nt	10.3	2.5	nt	nt
O=C(CCCO)N/N=C/c1ccccc1[N+](=O)[O-]	2.1	1.2	-0.3	-3.6	-3.5	-0.6
CC1CCN(C(=O)CSc2nc3c(c(=O)n2C)SC(C)C3)CC1 (stereo unspecified)	nt	nt	36.6	8.4	nt	nt
Cc1cc(C)c2c(N)c(-c3nc4ccccc4[nH]3)sc2n1	11.4	4.3	20.5	21.3*	-0.6	6.5
COc1cc(NC(=O)CSc2nc3c(c(=O)[nH]2)CCCC3)cc(OC)c1OC	-3.4	0.0	-9.7	2.8	-2.5	-2.2
Cc1cccc(-c2nnc(SCc3nc4ccccc4[nH]3)n2Cc2ccco2)c1	2.9	9.7	83.1*	-0.8	-6.1	-3.0
Cc1ccc(N/N=C2/CCCNC2=O)cc1	2.5	0.8	93.0*	4.8	1.1	-1.8
CCOC(=O)C1(Cc2cccc(OC)c2)CCN(Cc2cccc3cnccc23)CC1	6.4	6.3	-7.4	86.0*	-4.1	-1.1
CC1CCN(Cc2cc(=O)oc3cc4c(cc23)CCCC4)CC1	0.5	-2.3	32.2	?	nt	1.1
O=C(Nc1ccc(N2CCOCC2)c(Cl)c1)c1ccc([N+](=O)[O-])o1	1.6	-0.7	14.8	0.0	25.8*	2.8
CCN(C(=O)CSc1nc2ccccc2c(=O)n1Cc1ccc(C)cc1)C1CCS(=O)(=O)C1 (stereo unspecified)	nt	nt	nt	-2.3	nt	nt
Cc1ccccc1OCCNC(=O)c1ccc2ccccc2n1	-1.0	-7.4	-5.7	-7.9	2.4	9.6*
COc1ccc(NC(=O)c2cc3cc(OC)ccc3oc2=N)cc1	8.0	4.2	-29.1	0.2	-4.4	3.4
Nc1c(N(CCC2=CCCCC2)C(=O)C2CC2)c(=O)[nH]c(=O)n1Cc1ccccc1	nt	nt	23.8	-0.2	nt	nt
O=C(Nc1ccc(S(=O)(=O)Nc2ccccc2)cc1)C1COc2ccccc2O1 (stereo unspecified)	-1.0	-3.0	3.9	1.4	14.9*	3.2
Cc1cccc(NC(=S)NNC(=O)c2cccc([N+](=O)[O-])c2)c1	2.6	0.5	-18.3	0.2	nt	-1.9
CCCCCCS(=O)[C@H]1CS(=O)(=O)C[C@@H]1S(=O)CCCCCC (stereo partly specified)	4.2	5.1	95.9*	0.9	-8.1	-0.6
CC(C)(C)OC(=O)N/N=C\c1ccc([N+](=O)[O-])s1	-6.7	0.5	-25.8	-1.4	2.1	0.2
C=CCn1c(COc2ccc(Cl)cc2)nnc1SCC(=O)NCC(=O)OCC	1.0	-0.8	99.8*	0.5	0.7	-0.2
CCCCN(C(=O)c1cccs1)C1CCS(=O)(=O)C1 (stereo unspecified)	nt	nt	nt	1.3	nt	nt
SMILES	Runt-SMMHC FRET	Runt-CBFb FRET	PHOSPHO1 block	RanGTP-Imp inh	Efa HMGR inh	Wee1 degr inh
COC(=O)C(Cc1ccc(O)cc1)NC(=O)NC12CC3CC(CC(C3)C1)C2 (stereo unspecified)	nt	nt	5.3	-2.5	nt	nt
CSc1cc(-c2ccncc2)nc(-c2ccc(Cl)cc2)c1	nt	nt	44.2	-0.5	nt	nt
C[C@@H](C(=O)Nc1nc(-c2ccccn2)cs1)N1C(=O)C2CCCCC2C1=O (stereo partly specified)	16.6	17.3	69.6*	7.3	-3.0	2.0
COC(=O)Cc1[nH]nc2c1C(c1c[nH]c3ccccc13)C(C#N)=C(N)O2 (stereo unspecified)	2.3	11.5	-12.0	45.4*	-3.0	1.4
Cc1ccc(C(C(=O)NC2CCCCC2)N(Cc2cccnc2)C(=O)c2csnn2)cc1 (stereo unspecified)	nt	nt	20.0	-3.5	nt	nt
CC12CC(NC(=O)N1c1cccc(C(=O)NCc3ccccn3)c1)c1ccccc1O2 (stereo unspecified)	nt	nt	43.5	-0.2	nt	nt
CC1(C)N([O-])c2cc([N+](=O)[O-])ccc2[N+]1=O	85.1*	63.1*	23.1	nt	nt	4.3
COc1ccc(C(=O)NCC(c2cccs2)N2CCc3ccccc32)cc1OC (stereo unspecified)	nt	nt	nt	4.4	nt	nt
COc1ccc2sc3ccccc3c(=O)c2c1	-19.8	10.1	25.7	94.7*	0.6	2.4
O=C(CN(CCc1ccccc1)S(=O)(=O)c1ccc(Cl)cc1)N/N=C/c1ccccc1C(=O)O	-6.7	-5.2	10.8	20.4*	-4.6	-2.1
COc1ccc(CCNC(=O)c2cc3c(=O)n4cccc(C)c4nc3n(Cc3ccncc3)c2=N)cc1	132.4*	105.3*	-8.4	nt	nt	nt
Cc1ccc(-n2c(C)n[nH]c2=S)cc1	8.4	10.0	-4.0	-1.8	-2.2	0.9
CC(=O)Nc1ccc(C(=O)N(C)c2ccccc2)cc1	1.2	1.9	-11.5	1.1	-3.5	3.2
C[C@]12C(=O)N(c3ccc(Cl)cc3)C(=O)N1[C@@H]1c3ccccc3OC[C@@H]1[C@H]2c1ccccc1	nt	nt	nt	-2.0	nt	nt
COCCn1c(=S)[nH]c2cc(C(=O)N3CCc4ccccc43)ccc2c1=O	-1.3	0.9	25.3	-0.7	-2.2	10.8*
Cn1c(-c2ccccc2)cc(=O)c2ccccc21	-1.4	0.0	17.5	-0.9	-2.0	1.7
CN(Cc1ccccc1F)Cc1cc(=O)oc2cc(O)c(Cl)cc12	nt	nt	22.8	66.9*	nt	nt
O=C(Nc1ccc(Cl)cc1)c1ccc2nsnc2c1	-2.0	-0.1	2.0	5.2	-5.8	3.7
COC(=O)C1=C(C)N(CC2CCCO2)C(=O)C1 (stereo unspecified)	1.6	-1.1	-15.0	16.7*	1.6	0.7
CC(C)c1ccc(N2C(=O)CC(Sc3nc4ccccc4o3)C2=O)cc1 (stereo unspecified)	23.0	21.2	-17.6	-1.4	0.2	2.0
Cc1cc(C)c(S(=O)(=O)NCc2cn3ccccc3n2)c(C)c1	nt	nt	26.5	-1.1	nt	nt
Cn1c(CCN2CCOCC2)nc2cc(NC(=O)COc3ccc(Cl)cc3)ccc21	3.8	-0.2	-50.2	-3.3	-2.8	-3.2
C=CCC1C=C(C)CC(CC=C)N1 (stereo unspecified)	-4.2	-0.9	49.4	-2.4	13.3*	-1.0
COc1ccc(OCC(=O)Nc2sc3c(c2C(=O)NCC2CCCO2)CCC3)cc1 (stereo unspecified)	-11.4	-3.7	31.7	6.8	-3.2	0.7

Screening data deposited in PubChem by several laboratories.
